Results: ChEMBL document CHEMBL4304743, “Discovery of ( E)- N1-(3-Fluorophenyl)- N3-(3-(2-(pyridin-2-yl)vinyl)-1 H-indazol-6-yl)malonamide (CHMFL-KIT-033) as a Novel c-KIT T670I Mutant Selective Kinase Inhibitor for Gastrointestinal Stromal Tumors (GISTs)” (J Med Chem, 2019)
Active and inactive are the calls of the source. The calls are words filed in the database; no cut-off is given here.

Legend:
[1] = system: Mast/stem cell growth factor receptor Kit (Homo sapiens), P10721 [V559D]; assay: Inhibition of TEL fused c-KIT V559D mutant (unknown origin) transfected in mouse BAF3 cells assessed as growth inhibition after 72 hrs by CCK8 assay; format: cell-based
Procedure, shortened: (§1)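 Tel-c-KIT-transformed BaF3 lines (IL-3 independent) kept in RPMI 1640 with 10% FBS, 2% L-glutamine and pen/strep. Cells at 1.5 to 5 × 10^4 cells/mL mixed with graded compound and incubated 72 h at 37 °C, 5% CO2. Viability by CCK-8 absorbance at 450 nm, normalized to DMSO. GI50 from dose–response fit.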

[2] = biological target: T1, Mast/stem cell growth factor receptor Kit (Homo sapiens, UniProt P10721); assay: Inhibition of TEL fused wild type c-KIT (unknown origin) transfected in mouse BaF3 cells assessed as reduction in phosphorylation at Y823 residue after 2 hrs by Western blot analysis; format: cell-based
[3] = system: Mus musculus; assay: Inhibition of ERK phosphorylation at T202/Y204 residue in tumor of human GIST5R cells xenografted in nude mouse at 100 mg/kg, po administered as single dose and measured at 2 hrs; format: functional, organism-based
Procedure, shortened: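 Female nu/nu mice bearing subcutaneous GIST-5R tumors (cells in Matrigel, right flank) given one oral dose of 100 mg/kg in 0.5% methylcellulose/0.4% Tween80. Tumors collected over a 2 h time course. p-c-KIT, p-ERK and p-AKT measured alongside plasma drug levels.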

[4] = system: Mast/stem cell growth factor receptor Kit (Homo sapiens), P10721 [V559D]; assay: Binding affinity to human partial length c-KIT V559D mutant (Y545 to D952 residues) expressed in bacterial expression system assessed as enzyme remaining activity at 1 uM by Kinomescan method relative to control
Procedure, shortened: (§2)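 KINOMEscan binding profile (DiscoverX) run at 1 μM against a panel of 468 kinases and mutants. Read-out is percent of control (%Ctrl) remaining bound.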

[5] = system: Mast/stem cell growth factor receptor Kit (Homo sapiens), P10721 [V559D,T670I]; assay: Binding affinity to human partial length c-KIT V559D/T670I double mutant (Y545 to D952 residues) expressed in bacterial expression system assessed as enzyme remaining activity at 1 uM by Kinomescan method relative to control; procedure, shortened: as §2
[6] = system: Mast/stem cell growth factor receptor Kit (Homo sapiens), P10721 [D816H]; assay: Inhibition of TEL fused c-KIT D816H mutant (unknown origin) transfected in mouse BAF3 cells assessed as growth inhibition after 72 hrs by CCK8 assay; format: cell-based; procedure, shortened: as §1
[7] = biological target: T1, Mast/stem cell growth factor receptor Kit; assay: Inhibition of wild type c-KIT phosphorylation at Y823 residue in human COLO320DM cells after 2 hrs by Western blot analysis; format: cell-based
[8] = Tmax in Sprague-Dawley rat at 10 mg/kg, po measured after 5 to 720 mins by LC-tandem mass spectrometry analysis; format: ADME, organism-based; conditions: in vivo
Procedure, shortened: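 Male Sprague–Dawley rats (190-210 g), fasted 12 h, given 1 mg/kg i.v. or 10 mg/kg p.o. in DMSO/5% glucose water (1:9). Blood sampled at 2–720 min (i.v.) or 5–720 min (p.o.). Plasma proteins precipitated with methanol using caffeine internal standard, then LC-MS/MS. Noncompartmental analysis; F = AUC0-∞ ratio corrected for dose; triplicate ±SD.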

[9] = Antiproliferative activity against human GIST5R cells harboring c-KIT 560 to 578 deletion/T670I double mutant incubated for 72 hrs by CCK8 assay; format: functional
Procedure, shortened: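 Adherent GIST cells seeded at 1.5-5 × 10^4 cells/mL and left overnight at 37 °C, 5% CO2. Medium then replaced with medium holding serial compound dilutions; 72 h incubation. Viability by CCK-8, absorbance at 450 nm, normalized to DMSO control; GI50 from dose-response fit.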

[10] = biological target: Mast/stem cell growth factor receptor Kit (Homo sapiens, UniProt P10721, T670I); assay: Inhibition of His-tagged c-KIT T670I mutant (544 to 935 residues) (unknown origin) expressed in baculovirus infected sf9 cells pre-incubated for 60 mins followed by ATP addition and measured after 1 hr by Z-LYTE assay
[11] = system: Mus musculus; assay: Effect on body weight in nude mouse xenografted with human GIST5R cells at 25 to 100 mg/kg, po administered […] via gavage for 28 days; format: ADME, organism-based; conditions: in vivo, 672 h
Procedure, shortened: (§3)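 Female nu/nu mice (5 weeks old) given subcutaneous right-flank GIST-5R cells in Matrigel. Dosing began at tumors of 200-400 mm3; randomized, 4 mice per group. Daily oral dosing (QD) at 25, 50 or 100 mg/kg in 0.5% methylcellulose/0.4% Tween80, or vehicle alone, for 28 days. Body weight and tumor volume, (W²×L)/2, measured daily; mean±SEM.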

[12] = biological target: Serine/threonine-protein kinase Nek1 (Homo sapiens, UniProt Q96PY6); assay: Inhibition of wild-type human partial length NEK1 (M1 to K278 residues) expressed in bacterial expression system after 1 hr by Z-LYTE assay
[13] = AUC (0 to t) in mouse at 1 mg/kg, iv measured after 2 to 720 mins by LC-tandem mass spectrometry analysis; format: ADME, organism-based; conditions: in vivo
Procedure, shortened: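 Mice dosed 1 mg/kg i.v. or 10 mg/kg p.o.; plasma drug levels by LC-MS/MS, parameters by noncompartmental analysis; values not from triplicate testing.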

[14] = Antiproliferative activity in mouse BAF3 cells after 72 hrs by CCK8 assay; format: cell-based
Procedure, shortened: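 IL-3-independent BaF3 cells carrying tel-c-KIT constructs, grown in RPMI 1640 with 10% FBS. Cells at 1.5-5 × 10^4 cells/mL mixed directly with serial compound dilutions, 72 h at 37 °C, 5% CO2. CCK-8 read-out at 450 nm, normalized to DMSO; GI50 by curve fitting.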

[15] = system: Mast/stem cell growth factor receptor Kit (Homo sapiens), P10721 [UNDEFINED MUTATION]; assay: Inhibition of c-KIT 560 to 578 deletion/T670I double mutant in human GISTT1 cells assessed as reduction in S6 phosphorylation at S235/S236 residue at 0.1 uM to 3 uM after 1 hr by Western blot analysis; format: cell-based
Procedure, shortened: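 Serial compound dilutions applied for 1 h to GIST-T1, GIST-T1-T670I (CRISPR/Cas9 T670I knock-in, clone confirmed by Sanger sequencing) or GIST-5R cells in DMEM with 10% FBS. Cells then lysed and phospho-proteins detected by standard Western blotting.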

[16] = system: Mast/stem cell growth factor receptor Kit (Homo sapiens), P10721 [V559A]; assay: Inhibition of TEL fused c-KIT V559A mutant (unknown origin) transfected in mouse BAF3 cells assessed as growth inhibition after 72 hrs by CCK8 assay; format: cell-based; procedure, shortened: as §1
[17] = system: GISTT1; assay: Induction of apoptosis in human GISTT1 cells harboring c-KIT 560 to 578 deletion/T670I double mutant assessed as increase in cleaved PARP level after 24 hrs by Western blot analysis; format: functional, cell-based
Procedure, shortened: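 GIST-T1-T670I cells grown in DMEM with 10% FBS, exposed to serially diluted compound for 24 h. Apoptosis read by Western blot with PARP and GAPDH antibodies.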

[18] = system: Homo sapiens; assay: Antitumor activity against human GIST5R cells xenografted in po dosed nude mouse assessed as reduction in tumor size administered […] via gavage for 28 days post tumor inoculation; format: functional, organism-based; procedure, shortened: as §3

Chain of Mast/stem cell growth factor receptor Kit (Homo sapiens), P10721 [V559D] (P10721 whole entry V559D, the tested form may be a part): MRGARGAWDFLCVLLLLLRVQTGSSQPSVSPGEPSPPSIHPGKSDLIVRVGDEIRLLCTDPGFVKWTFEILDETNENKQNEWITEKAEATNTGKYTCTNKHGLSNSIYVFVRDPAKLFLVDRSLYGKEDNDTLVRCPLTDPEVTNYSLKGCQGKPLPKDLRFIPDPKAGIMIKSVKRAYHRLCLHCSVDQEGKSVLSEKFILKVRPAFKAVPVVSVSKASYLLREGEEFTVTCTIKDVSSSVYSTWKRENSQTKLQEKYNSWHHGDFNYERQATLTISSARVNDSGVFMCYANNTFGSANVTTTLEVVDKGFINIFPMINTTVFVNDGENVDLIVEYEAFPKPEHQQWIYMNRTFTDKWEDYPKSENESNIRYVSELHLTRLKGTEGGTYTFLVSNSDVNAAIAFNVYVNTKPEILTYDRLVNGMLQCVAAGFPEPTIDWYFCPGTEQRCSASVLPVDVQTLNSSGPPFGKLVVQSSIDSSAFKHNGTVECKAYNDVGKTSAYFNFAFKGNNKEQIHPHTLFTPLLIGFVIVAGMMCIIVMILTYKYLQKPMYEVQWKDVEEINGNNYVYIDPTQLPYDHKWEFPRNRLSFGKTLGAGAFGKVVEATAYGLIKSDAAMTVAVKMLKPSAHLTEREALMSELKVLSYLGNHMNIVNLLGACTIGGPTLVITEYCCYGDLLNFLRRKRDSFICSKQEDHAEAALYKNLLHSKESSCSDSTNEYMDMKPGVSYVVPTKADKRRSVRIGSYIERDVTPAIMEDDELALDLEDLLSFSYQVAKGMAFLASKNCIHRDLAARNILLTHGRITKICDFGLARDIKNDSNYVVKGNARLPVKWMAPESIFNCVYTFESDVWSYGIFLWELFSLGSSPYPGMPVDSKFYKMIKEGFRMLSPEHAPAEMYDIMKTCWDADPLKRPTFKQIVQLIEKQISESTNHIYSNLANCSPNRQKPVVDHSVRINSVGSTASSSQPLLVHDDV
T1 sequence (P10721 whole entry, the tested form may be a part): as the sequence (P10721 whole entry V559D, the tested form may be a part) above, with D559V counted along it
Chain of Mast/stem cell growth factor receptor Kit (Homo sapiens), P10721 [V559A] (P10721 whole entry V559A, the tested form may be a part): as the sequence (P10721 whole entry V559D, the tested form may be a part) above, with D559A counted along it
Chain of Mast/stem cell growth factor receptor Kit (Homo sapiens), P10721 [D816H] (P10721 whole entry D816H, the tested form may be a part): as the sequence (P10721 whole entry V559D, the tested form may be a part) above, with D559V, D816H counted along it
Chain of Mast/stem cell growth factor receptor Kit (Homo sapiens), P10721 [V559D,T670I] (P10721 whole entry V559D/T670I, the tested form may be a part): as the sequence (P10721 whole entry V559D, the tested form may be a part) above, with T670I counted along it
Chain of Serine/threonine-protein kinase Nek1 (Q96PY6 whole entry, the tested form may be a part): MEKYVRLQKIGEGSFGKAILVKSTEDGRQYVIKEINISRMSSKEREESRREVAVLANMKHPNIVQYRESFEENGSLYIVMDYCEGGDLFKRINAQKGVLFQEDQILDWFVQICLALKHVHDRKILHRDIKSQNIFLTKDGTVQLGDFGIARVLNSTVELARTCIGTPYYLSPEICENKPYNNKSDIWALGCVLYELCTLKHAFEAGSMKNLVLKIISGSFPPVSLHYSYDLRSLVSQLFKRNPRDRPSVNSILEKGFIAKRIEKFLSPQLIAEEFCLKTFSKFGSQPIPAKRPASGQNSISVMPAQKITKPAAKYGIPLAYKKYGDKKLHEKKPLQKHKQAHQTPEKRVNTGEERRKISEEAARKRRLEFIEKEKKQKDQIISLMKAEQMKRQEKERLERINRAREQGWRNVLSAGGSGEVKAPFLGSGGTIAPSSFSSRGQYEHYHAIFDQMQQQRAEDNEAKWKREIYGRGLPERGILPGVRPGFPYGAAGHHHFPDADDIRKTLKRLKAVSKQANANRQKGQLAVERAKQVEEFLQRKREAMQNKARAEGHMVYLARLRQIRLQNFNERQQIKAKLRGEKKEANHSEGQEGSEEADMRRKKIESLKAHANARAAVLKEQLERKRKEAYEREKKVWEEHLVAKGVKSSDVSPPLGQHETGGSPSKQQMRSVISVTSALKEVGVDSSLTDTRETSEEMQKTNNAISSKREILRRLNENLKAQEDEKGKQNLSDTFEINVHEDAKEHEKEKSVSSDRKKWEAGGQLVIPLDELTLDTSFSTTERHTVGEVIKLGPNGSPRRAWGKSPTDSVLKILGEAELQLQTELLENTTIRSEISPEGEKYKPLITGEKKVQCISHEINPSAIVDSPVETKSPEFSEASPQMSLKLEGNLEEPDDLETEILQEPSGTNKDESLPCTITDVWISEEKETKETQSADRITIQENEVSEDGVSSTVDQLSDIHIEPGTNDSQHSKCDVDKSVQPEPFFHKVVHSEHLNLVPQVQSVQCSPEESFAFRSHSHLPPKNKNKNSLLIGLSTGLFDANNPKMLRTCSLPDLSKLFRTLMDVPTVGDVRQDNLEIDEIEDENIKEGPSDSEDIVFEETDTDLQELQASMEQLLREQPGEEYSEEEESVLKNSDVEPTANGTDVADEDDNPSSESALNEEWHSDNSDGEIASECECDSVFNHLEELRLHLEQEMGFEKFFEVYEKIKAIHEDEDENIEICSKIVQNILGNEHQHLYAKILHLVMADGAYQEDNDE
Chain of Mast/stem cell growth factor receptor Kit (Homo sapiens, UniProt P10721, T670I) (P10721 26-976 T670I limits assumed): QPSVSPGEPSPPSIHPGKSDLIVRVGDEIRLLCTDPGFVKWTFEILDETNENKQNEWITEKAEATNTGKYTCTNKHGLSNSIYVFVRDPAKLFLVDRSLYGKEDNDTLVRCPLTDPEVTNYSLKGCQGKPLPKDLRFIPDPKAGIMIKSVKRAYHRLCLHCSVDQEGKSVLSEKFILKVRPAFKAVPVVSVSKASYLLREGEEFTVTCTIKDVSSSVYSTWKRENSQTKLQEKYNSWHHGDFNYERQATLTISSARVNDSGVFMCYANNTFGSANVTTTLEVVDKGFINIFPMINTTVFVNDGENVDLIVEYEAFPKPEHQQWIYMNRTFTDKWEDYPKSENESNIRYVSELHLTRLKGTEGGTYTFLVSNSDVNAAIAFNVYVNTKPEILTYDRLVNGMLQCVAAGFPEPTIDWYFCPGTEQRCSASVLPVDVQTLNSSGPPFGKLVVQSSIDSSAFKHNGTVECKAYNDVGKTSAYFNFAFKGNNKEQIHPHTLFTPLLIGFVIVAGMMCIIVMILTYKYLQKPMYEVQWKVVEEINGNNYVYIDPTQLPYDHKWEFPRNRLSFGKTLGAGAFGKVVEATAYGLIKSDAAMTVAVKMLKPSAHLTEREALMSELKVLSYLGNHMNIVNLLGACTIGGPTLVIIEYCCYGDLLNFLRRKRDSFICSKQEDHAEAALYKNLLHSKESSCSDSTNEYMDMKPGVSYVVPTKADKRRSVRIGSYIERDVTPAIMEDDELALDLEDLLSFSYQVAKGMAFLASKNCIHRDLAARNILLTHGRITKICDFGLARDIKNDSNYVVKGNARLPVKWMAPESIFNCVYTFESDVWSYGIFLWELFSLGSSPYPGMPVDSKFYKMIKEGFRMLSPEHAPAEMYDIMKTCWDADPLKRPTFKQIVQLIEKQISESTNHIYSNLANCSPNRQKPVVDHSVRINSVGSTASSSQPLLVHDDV
Chain of Mast/stem cell growth factor receptor Kit (Homo sapiens), P10721 [UNDEFINED MUTATION] (P10721 whole entry, looked up, stated change not applied): as the sequence (P10721 whole entry V559D, the tested form may be a part) above, with D559V counted along it

SMILES: O=C(CC(=O)Nc1ccc2c(/C=C/c3ccccn3)n[nH]c2c1)Nc1cccc(F)c1
- GI50 [1]: 8 nM
- EC50 [2]: > 1000 nM
- inhibition [3]: Active
- Activity [4]: < 1%
- Activity [5]: < 1%
- GI50 [6]: 6840 nM
- EC50 [7]: 2050 nM
- Tmax [8]: 1.7 h
- GI50 [9]: 475 nM
- IC50 [10]: 45 nM
- Activity [11]: Non-Toxic
- IC50 [12]: > 10000 nM
- AUC(0-t) [13]: 898 ng·h/mL
- GI50 at 72 h [14]: 3970 nM
- inhibition [15]: Active
- GI50 [16]: 31 nM
- Activity [17]: Dose-dependent effect
- inhibition [18]: Dose-dependent effect
